Results as given in ChEMBL document CHEMBL4028818, “Tricyclic 4,4-dimethyl-3,4-dihydrochromeno[3,4-d]imidazole derivatives as microsomal prostaglandin E2 synthase-1 (mPGES-1) inhibitors: SAR and in vivo efficacy in hyperalgesia pain model” (Bioorg Med Chem Lett, 2017).

Columns and labels:
Cytochrome P450 2C19 = Cytochrome P450 2C19 (Homo sapiens, UniProt P33261); experiment: Inhibition of CYP2C19 in human liver microsomes at 1 uM measured after 40 mins in presence of NADPH by LC/MS/MS analysis; format: ADME
Chain of Cytochrome P450 2C19 (P33261 whole entry, canonical isoform): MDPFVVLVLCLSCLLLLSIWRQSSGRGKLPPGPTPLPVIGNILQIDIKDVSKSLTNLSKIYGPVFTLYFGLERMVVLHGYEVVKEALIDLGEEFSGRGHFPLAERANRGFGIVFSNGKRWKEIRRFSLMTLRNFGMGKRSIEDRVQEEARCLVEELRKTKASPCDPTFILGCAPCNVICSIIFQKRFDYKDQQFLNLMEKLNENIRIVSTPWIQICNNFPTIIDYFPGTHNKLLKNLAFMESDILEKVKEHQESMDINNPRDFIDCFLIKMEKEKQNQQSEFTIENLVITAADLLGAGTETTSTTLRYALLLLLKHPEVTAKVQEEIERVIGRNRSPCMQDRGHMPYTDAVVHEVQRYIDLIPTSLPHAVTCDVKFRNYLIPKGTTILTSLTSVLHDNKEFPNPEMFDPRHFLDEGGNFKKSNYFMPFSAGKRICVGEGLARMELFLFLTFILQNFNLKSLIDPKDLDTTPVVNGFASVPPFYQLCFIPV
Summary of the method: (§1)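 CYP isoforms 1A2, 2D6, 3A4, 2C9 and 2C19 were tested at 1 and 10 µM. Results are % inhibition compared with a no-inhibitor control, run in triplicate.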

Prostaglandin E synthase [1] = target: T1, Prostaglandin E synthase (Homo sapiens, UniProt O14684); experiment: Inhibition of mPGES-1 in human A549 cells assessed as decrease in IL1beta induced PGE2 release preincubated for 30 mins followed by IL-1beta addition after 16 to 20 hrs by HTRF method; format: cell-based
T1 sequence (O14684 whole entry): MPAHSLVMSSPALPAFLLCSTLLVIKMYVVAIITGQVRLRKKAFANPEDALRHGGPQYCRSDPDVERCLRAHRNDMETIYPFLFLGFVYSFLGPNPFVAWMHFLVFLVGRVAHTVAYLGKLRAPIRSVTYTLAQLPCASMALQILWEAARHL

[2] = Metabolic stability in rat liver microsomes assessed as parent compound remaining at 1 uM after 60 mins in presence of NADPH by LC/MS/MS analysis; format: ADME, microsome; details: read-out: Stability
Summary of the method: (§2)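 Compound at 1.0 µM was incubated with liver microsomes (1.0 mg/mL protein) at 37 °C for 60 min. Samples were analysed by LC/MS/MS as % parent remaining. Run in triplicate.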

[3] = Half life in Sprague-Dawley rat at 10 mg/kg, po; format: ADME, organism-based; details: in vivo
Summary of the method: (§3)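 Male Sprague-Dawley rats were dosed orally as a 0.5% methylcellulose suspension. Cmax, AUC0-24, Tmax, T1/2 and %F were determined. Values are mean ± SD, n = 3.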

[4] = Tmax in Sprague-Dawley rat at 10 mg/kg, po; format: ADME, organism-based; details: in vivo; summary of the method: as §3
[5] = Apparent volume of distribution in Sprague-Dawley rat at 5 mg/kg, iv administered as single bolus dose; format: ADME, organism-based; details: in vivo, read-out: Vz
Summary of the method: (§4)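 Male Sprague-Dawley rats were dosed i.v. in a vehicle of 20% NMP + 20% ethanol + 60% PEG 200. T1/2, CL and Vz were derived. Values are mean ± SD, n = 3.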

[6] = Protein binding in Guinea pig plasma at 10 uM after 5 to 10 mins by LC-MS/SM analysis; format: ADME, cell-free, Cavia porcellus; details: read-out: PPB
Summary of the method: (§5)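 Plasma protein binding was measured by equilibrium dialysis at 10 µM compound.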

[7] = Clearance in Sprague-Dawley rat at 5 mg/kg, iv administered as single bolus dose; format: ADME, organism-based; details: in vivo; summary of the method: as §4
[8] = AUC (0 to 24 hrs) in Sprague-Dawley rat at 10 mg/kg, po; format: ADME, organism-based; set-up: dose 10 mg/kg, time < 24 hr, route oral; details: in vivo; summary of the method: as §3
[9] = Metabolic stability in Guinea pig liver microsomes assessed as parent compound remaining at 1 uM after 60 mins in presence of NADPH by LC/MS/MS analysis; format: ADME, Cavia porcellus, microsome; details: read-out: Stability; summary of the method: as §2
CYP2C9 = CYP2C9 (Homo sapiens, UniProt P11712); experiment: Inhibition of CYP2C9 in human liver microsomes at 10 uM measured after 20 mins in presence of NADPH by LC/MS/MS analysis relative to control; format: ADME; summary of the method: as §1
Chain of CYP2C9 (P11712 whole entry): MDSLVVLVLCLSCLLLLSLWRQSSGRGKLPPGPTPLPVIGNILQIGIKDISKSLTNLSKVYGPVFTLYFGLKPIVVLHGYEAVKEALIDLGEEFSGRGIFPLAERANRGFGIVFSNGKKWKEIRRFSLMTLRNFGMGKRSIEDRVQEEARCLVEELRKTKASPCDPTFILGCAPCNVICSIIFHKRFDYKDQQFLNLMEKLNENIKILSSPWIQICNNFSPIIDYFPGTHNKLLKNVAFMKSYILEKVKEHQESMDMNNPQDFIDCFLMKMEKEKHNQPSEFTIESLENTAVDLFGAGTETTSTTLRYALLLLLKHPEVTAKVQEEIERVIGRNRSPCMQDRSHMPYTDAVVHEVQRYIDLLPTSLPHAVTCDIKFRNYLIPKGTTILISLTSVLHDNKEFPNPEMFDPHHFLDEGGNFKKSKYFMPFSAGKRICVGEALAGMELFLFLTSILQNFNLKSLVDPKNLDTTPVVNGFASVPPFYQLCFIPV

[10] = target: T2, Prostaglandin G/H synthase 2 (Homo sapiens, UniProt P35354); experiment: Inhibition of recombinant human N-terminal His-tagged COX2 expressed in baculovirus infected Sf21 insect cells assessed as decrease in PGE2 release using arachidonic acid as substrate preincubated for 15 mins followed by arachidonic acid addition measured after 5 mins
T2 sequence (P35354 whole entry): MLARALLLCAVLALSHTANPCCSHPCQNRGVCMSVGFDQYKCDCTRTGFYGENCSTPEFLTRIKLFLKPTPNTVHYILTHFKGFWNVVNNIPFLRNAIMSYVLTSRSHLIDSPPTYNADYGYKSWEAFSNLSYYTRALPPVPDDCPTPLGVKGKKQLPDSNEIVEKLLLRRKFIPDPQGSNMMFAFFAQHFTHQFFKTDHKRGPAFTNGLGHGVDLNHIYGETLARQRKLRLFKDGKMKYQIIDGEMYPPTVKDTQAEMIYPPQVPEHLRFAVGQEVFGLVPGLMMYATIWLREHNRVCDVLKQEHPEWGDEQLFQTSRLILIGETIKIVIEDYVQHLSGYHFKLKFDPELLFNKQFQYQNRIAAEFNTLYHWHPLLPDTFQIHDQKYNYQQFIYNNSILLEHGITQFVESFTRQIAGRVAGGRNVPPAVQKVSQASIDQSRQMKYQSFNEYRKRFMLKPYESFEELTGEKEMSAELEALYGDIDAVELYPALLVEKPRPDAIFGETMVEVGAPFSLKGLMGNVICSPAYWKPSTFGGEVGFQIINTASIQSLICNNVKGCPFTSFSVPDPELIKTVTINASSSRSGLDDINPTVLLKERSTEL

[11] = Protein binding in human plasma at 10 uM after 5 to 10 mins by LC-MS/SM analsysis; format: ADME, cell-free; details: read-out: PPB; summary of the method: as §5
CYP2C19 = CYP2C19 (Homo sapiens, UniProt P33261); experiment: Inhibition of CYP2C19 in human liver microsomes at 10 uM measured after 40 mins in presence of NADPH by LC/MS/MS analysis relative to control; format: ADME; summary of the method: as §1
Chain of CYP2C19 (P33261 whole entry): as the sequence (P33261 whole entry, canonical isoform) above

CYP3A4 = CYP3A4 (Homo sapiens, UniProt P08684); experiment: Inhibition of CYP3A4 in human liver microsomes at 10 uM measured after 20 mins in presence of NADPH by LC/MS/MS analysis relative to control; format: ADME; summary of the method: as §1
Chain of CYP3A4 (P08684 whole entry): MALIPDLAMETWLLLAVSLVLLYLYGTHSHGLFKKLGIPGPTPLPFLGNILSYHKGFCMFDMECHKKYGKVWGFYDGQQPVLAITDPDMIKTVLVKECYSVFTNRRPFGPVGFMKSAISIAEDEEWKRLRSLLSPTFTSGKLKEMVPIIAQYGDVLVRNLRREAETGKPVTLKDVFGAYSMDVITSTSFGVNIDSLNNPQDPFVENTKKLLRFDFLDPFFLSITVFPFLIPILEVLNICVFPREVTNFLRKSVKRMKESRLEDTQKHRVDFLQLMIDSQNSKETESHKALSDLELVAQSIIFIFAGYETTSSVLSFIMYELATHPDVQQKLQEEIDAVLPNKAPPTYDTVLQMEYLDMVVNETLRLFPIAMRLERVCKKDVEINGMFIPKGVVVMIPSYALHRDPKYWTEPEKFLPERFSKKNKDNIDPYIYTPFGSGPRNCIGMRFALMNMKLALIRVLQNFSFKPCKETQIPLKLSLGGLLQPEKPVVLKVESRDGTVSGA

Cytochrome P450 2D6 = Cytochrome P450 2D6 (Homo sapiens, UniProt P10635); experiment: Inhibition of CYP2D6 in human liver microsomes at 1 uM measured after 20 mins in presence of NADPH by LC/MS/MS analysis; format: ADME; summary of the method: as §1
Chain of Cytochrome P450 2D6 (P10635 whole entry): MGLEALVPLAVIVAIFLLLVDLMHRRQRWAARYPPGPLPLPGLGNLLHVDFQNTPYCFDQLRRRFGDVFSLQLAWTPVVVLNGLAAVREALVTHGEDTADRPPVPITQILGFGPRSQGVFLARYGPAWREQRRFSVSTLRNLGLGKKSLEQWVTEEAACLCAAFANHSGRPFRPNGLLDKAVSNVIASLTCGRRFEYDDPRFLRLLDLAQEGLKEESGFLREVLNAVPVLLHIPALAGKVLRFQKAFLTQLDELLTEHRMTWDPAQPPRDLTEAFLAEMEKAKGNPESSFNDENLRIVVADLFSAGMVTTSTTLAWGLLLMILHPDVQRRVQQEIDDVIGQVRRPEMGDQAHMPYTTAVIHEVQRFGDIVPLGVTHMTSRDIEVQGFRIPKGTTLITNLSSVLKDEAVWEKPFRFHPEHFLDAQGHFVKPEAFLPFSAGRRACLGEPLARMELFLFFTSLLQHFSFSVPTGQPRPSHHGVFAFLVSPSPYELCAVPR

[12] = Oral bioavailability in Sprague-Dawley rat at 10 mg/kg; format: ADME, organism-based; details: in vivo; summary of the method: as §3
Prostaglandin E synthase [13] = target: T1, Prostaglandin E synthase; experiment: Inhibition of recombinant human mPGES-1 expressed in CHO cells assessed as reduction in PGE2 formation using PGH2 a substrate preincubated for 10 mins followed by substrate addition measured after 1 min; format: cell-based
Summary of the method: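 mPGES-1 enzyme inhibition. % inhibition values are means of two experiments in duplicate. IC50 values were derived from graphs of at least two experiments in duplicate.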

[14] = target: Prostaglandin G/H synthase 1 (Homo sapiens, UniProt P23219); experiment: Inhibition of COX1 in human U937 cells assessed as decrease in PGE2 release using arachidonic acid as substrate preincubated for 15 mins followed by arachidonic acid addition measured after 5 mins; format: cell-based
Chain of Prostaglandin G/H synthase 1 (P23219 whole entry): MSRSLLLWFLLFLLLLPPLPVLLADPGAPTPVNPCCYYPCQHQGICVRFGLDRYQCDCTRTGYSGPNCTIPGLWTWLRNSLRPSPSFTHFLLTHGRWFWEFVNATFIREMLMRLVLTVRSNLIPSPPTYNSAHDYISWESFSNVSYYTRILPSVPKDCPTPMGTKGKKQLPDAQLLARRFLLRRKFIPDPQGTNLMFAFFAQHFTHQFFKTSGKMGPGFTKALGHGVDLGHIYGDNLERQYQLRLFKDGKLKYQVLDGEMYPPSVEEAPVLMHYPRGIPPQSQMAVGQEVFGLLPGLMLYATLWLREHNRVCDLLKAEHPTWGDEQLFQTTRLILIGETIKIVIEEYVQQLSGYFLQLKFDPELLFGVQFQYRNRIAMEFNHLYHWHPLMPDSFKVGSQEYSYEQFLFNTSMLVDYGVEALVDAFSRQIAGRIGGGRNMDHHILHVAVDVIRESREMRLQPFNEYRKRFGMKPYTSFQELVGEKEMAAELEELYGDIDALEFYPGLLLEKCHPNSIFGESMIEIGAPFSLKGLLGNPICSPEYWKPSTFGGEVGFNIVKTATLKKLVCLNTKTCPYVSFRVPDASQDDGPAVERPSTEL

SMILES | inhibition (INH) (Cytochrome P450 2C19) | IC50 (Prostaglandin E synthase [1]) [nM] | remaining at 1 h, 1 µM [2] [%] | half-life [3] [h] | Tmax [4] [h] | Vd [5] [L/kg] | fraction unbound at 10 µM [6] | clearance [7] [mL/min/kg] | AUC(0-t) at 24 h [8] [ng·h/mL] | remaining at 1 h, 1 µM [9] [%] | inhibition at 20 min, 10 µM (CYP2C9) [%] | IC50 [10] [nM] | fraction unbound at 10 µM [11] | inhibition at 40 min, 10 µM (CYP2C19) [%] | inhibition at 20 min, 10 µM (CYP3A4) [%] | inhibition (INH) (Cytochrome P450 2D6) | bioavailability [12] [%] | IC50 (Prostaglandin E synthase [13]) [nM] | IC50 [14] [nM]
CC1(C)Oc2cc(C#Cc3cc(Cl)ccc3F)ccc2-c2[nH]c(-c3c(F)cccc3Cl)nc21 | Not Active | 839 | 44 | 6.77 | 4 | 5.3 | < 0.005 | 11.1 | 12400 | 73 | 33.3 | 9880 | < 0.045 | 17 to 26 | 31 | Not Active | 85 | 36.3 | 60
CC1(C)Oc2cc(-c3cccc(OC(F)(F)F)c3)ccc2-c2[nH]c(-c3c(F)cccc3Cl)nc21 | Not Active | 840 | 83 | 11.2 | 4 | 3.11 | < 0.005 | 3.63 | 12600 | 80 | 45.4 | > 10000 | < 0.005 | 27.2 | 8.4 | Not Active | 33 | 56.9 | 6750
